# Results gathered from unrelated publications.
# Each line is one published result; the experiments were not run side by side.
# Organism: Salmonella enterica
# Read-out: microbial growth
SMILES,assay,test system,setting,MIC
CNC(=O)c1cc(Oc2ccc(NC(=O)Nc3ccc(Cl)c(C(F)(F)F)c3)cc2)ccn1,,TYPHIMURIUM,,> 100 µM
CN(C)[C@@H]1C(O)=C(C(N)=O)C(=O)[C@@]2(O)C(O)=C3C(=O)c4c(O)cccc4[C@@](C)(O)[C@H]3C[C@@H]12,,ATCC14028 TYPHIMURIUM,,8 µg/mL
Cc1cc(NS(=O)(=O)c2ccc(N)cc2)no1,,,"20 h, pH 7",64 µg/mL
C/C(=N\NC(=N)N)c1ccc(Oc2ccc(/C(C)=N/NC(=N)N)cc2)cc1.Cl.Cl,,ATCC14028,,54.9 µg/mL
O=C(Nc1ccc2c(c1)OC(F)(F)O2)Nc1ccc(Cl)c(C(F)(F)F)c1,,TYPHIMURIUM,,> 100 µM
CC1(C)S[C@@H]2[C@H](NC(=O)[C@H](N)c3ccccc3)C(=O)N2[C@H]1C(=O)O,broth dilution,,,8 µg/mL
COc1cc(Cc2cnc(N)nc2N)cc(OC)c1OC,,,"20 h, pH 7.2",0.25 µg/mL
Cl.N=C(N)N/N=C/c1ccc(-c2ccc(/C=N/Nc3ccccc3Cl)cc2)cc1,,ATCC14028,,> 215 µg/mL
NC[C@H]1O[C@H](O[C@H]2[C@H](O)[C@@H](O[C@H]3O[C@H](CO)[C@@H](O)[C@H](N)[C@H]3O)[C@H](N)C[C@@H]2N)[C@H](N)C[C@@H]1O,,ATCC14028,,150 µg/mL
C[C@@H](O)[C@H]1C(=O)N2C(C(=O)O)=C(S[C@@H]3CN[C@H](C(=O)N(C)C)C3)[C@H](C)[C@H]12,broth dilution,CHOLERAESUIS,clinical isolate,≤ 0.5 µg/mL
O=C(O)c1cn(C2CC2)c2cc(N3CCNCC3)c(F)cc2c1=O,,,"20 h, pH 7.2",0.0156 µg/mL
